Residue numbers refer to the chain shown, from its start. Blank lines part the entries; values can stand above or below the molecule they belong to.
Tests used:
[1] = biological target: T1, rM1 receptor (Rattus norvegicus, UniProt P08482); assay: Calcium mobilization assay, CHO-K1 cells stably expressing rM1; format: cell-based; conditions: for M1 potency and efficacy (SAR statement): substitution around the benzyl ring; for EC50: read-out: M1 EC50
T1 sequence (P08482 1-460): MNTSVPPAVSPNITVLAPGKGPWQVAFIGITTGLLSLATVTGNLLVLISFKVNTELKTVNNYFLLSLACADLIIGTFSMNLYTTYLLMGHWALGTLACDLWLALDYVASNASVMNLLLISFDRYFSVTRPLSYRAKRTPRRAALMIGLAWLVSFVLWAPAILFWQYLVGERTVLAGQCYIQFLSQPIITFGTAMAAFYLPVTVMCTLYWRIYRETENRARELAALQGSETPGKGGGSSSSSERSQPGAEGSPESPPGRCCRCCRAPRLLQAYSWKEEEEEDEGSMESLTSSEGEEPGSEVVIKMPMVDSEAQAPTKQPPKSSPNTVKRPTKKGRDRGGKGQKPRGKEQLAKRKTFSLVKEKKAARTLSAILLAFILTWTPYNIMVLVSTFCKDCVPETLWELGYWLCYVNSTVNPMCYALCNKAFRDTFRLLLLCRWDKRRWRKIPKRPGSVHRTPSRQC

[2] = biological target: T2, rM1 Y381A (Rattus norvegicus, UniProt P08482, Y381A); assay: Calcium mobilization in rM1 Y381A; format: cell-based; conditions: for potency at M1 Y381A compared with WT M1: M1Y381A CHO cells vs WT M1 CHO cells
T2 sequence (P08482 1-460 Y381A): T1 sequence (P08482 1-460) with Y381A

[3] = biological target: T3, hM5 (Homo sapiens, UniProt P08912); assay: Calcium mobilization assay, agonist mode, M5; format: cell-based; conditions: up to 30 μM
T3 sequence (P08912 1-532): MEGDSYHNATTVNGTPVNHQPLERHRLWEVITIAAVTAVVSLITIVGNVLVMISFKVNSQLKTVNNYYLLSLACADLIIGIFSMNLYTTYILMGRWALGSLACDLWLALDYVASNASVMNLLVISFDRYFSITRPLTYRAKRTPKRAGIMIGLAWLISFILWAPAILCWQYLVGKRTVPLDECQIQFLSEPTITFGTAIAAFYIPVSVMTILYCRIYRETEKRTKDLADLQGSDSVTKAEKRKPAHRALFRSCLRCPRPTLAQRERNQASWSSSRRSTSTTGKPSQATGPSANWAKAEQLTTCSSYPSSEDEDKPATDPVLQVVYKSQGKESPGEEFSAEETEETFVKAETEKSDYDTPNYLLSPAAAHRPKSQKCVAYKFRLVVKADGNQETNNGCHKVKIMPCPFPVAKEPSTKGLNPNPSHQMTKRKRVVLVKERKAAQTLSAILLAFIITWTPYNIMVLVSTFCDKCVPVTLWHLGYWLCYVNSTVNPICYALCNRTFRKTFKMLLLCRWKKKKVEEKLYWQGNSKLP
Outline: (§1)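 CHO-K1 cells stably expressing hM2/Gqi5 or rM4/Gqi5 (6 × 10^4 cells/well), or hM3 or hM5 (5 × 10^4 cells/well), were cultured overnight at 37 °C in 5% CO2. Cells were loaded with 2 μM Fluo-4 AM for 1 h at 37 °C in HBSS with 20 mM HEPES and 2.5 mM probenecid, pH 7.4. Eight-point test compound concentration series were added at 19 s of a 130 s read. Calcium flux was read as fluorescence fold over basal.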

[4] = biological target: T4, hM2 (Homo sapiens, UniProt P08172); assay: Calcium mobilization assay, agonist mode, M2; format: cell-based; conditions: up to 30 μM
T4 sequence (P08172 1-466): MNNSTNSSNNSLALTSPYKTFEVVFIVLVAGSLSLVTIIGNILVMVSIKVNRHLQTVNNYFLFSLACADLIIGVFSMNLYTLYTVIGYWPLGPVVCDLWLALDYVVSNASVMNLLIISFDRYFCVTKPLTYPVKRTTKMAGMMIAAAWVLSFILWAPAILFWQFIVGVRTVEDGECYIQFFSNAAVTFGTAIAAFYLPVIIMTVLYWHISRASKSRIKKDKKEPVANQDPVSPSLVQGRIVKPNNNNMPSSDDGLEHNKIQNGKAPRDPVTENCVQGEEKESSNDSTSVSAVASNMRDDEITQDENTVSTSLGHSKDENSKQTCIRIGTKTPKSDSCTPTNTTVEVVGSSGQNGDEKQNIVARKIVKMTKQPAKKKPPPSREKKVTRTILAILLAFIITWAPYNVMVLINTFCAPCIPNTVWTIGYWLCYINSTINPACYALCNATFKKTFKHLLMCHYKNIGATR
Outline: as §1

[5] = biological target: T5, rM4 (Rattus norvegicus, UniProt P08485); assay: Calcium mobilization assay, agonist mode, M4; format: cell-based; conditions: up to 30 μM
T5 sequence (P08485 1-478): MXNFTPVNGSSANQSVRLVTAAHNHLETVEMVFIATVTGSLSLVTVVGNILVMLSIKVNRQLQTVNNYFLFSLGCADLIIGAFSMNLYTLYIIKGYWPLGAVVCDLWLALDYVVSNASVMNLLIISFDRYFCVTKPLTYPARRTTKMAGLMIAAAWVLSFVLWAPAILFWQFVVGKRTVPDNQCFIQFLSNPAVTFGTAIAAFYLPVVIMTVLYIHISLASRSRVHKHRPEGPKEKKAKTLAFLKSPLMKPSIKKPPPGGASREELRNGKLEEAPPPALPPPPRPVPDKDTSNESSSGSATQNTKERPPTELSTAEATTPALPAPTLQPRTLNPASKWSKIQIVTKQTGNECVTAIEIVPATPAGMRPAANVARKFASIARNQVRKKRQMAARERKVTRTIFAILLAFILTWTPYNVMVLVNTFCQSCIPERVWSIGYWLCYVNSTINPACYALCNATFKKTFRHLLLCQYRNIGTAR
Outline: as §1

[6] = biological target: hM3 (Homo sapiens, UniProt P20309); assay: Calcium mobilization assay, agonist mode, M3; format: cell-based; conditions: up to 30 μM
Outline: as §1

[7] = biological target: T6, M1 (Rattus norvegicus, UniProt P08482); assay: HTS confirmation concentration-response in M1-CHO cells; format: cell-based; conditions: for sensitivity to block by atropine: concentration series in the presence of atropine; for EC50: read-out: M1 EC50, from the DPI DMSO stock
T6 sequence (P08482 1-460): T1 sequence (P08482 1-460)

[8] = tested on: scopolamine-induced deficits in contextual fear conditioning; assay: Contextual fear conditioning, scopolamine-induced deficit; format: in vivo; conditions: rat; for effect on acquisition of contextual fear conditioning response: 0.2 mg/kg s.c., 15 minutes prior to training, 0.2 mg/kg
Outline: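 Male Sprague–Dawley rats (380–420 g) were habituated to vehicle injections for 2 days. Test compound (1–10 mg/kg ip) was given 30 min before training, and scopolamine (0.2 mg/kg sc) or vehicle 15 min before. Training used two 1 s, 0.5 mA footshocks 2.5 min apart, with a vanilla odour cue. At 24 h, video-scored freezing over 7 min was expressed as percent. Groups had 3–4 rats; one-way ANOVA with Dunnett's test against vehicle/scopolamine.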

[9] = biological target: T7, M2 (Homo sapiens, UniProt P08172); assay: Antagonism of EC80 ACh response, calcium mobilization, M2; format: cell-based; conditions: read-out: M2 antagonism IC50; attenuation of EC80 ACh response
T7 sequence (P08172 1-466): T4 sequence (P08172 1-466)

[10] = biological target: T8, M5 (Homo sapiens, UniProt P08912); assay: Antagonism of EC80 ACh response, calcium mobilization, M5; format: cell-based; conditions: read-out: M5 antagonism IC50; attenuation of EC80 ACh response
T8 sequence (P08912 1-532): T3 sequence (P08912 1-532)

[11] = Aqueous solubility; format: physicochemical; conditions: water
[12] = Plasma-brain exposure profile PK study; format: in vivo; conditions: rat
Outline: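 Test compound was dissolved in sterile water at 5 mg/mL and dosed at 10 mg/kg ip in male Sprague–Dawley rats (225–250 g). Plasma and brain were collected at 0.5, 1, 2, 4 and 8 h, with three rats per time point. Brains were homogenized 1:3 in PBS, and samples were extracted by acetonitrile/0.1% formic acid precipitation with internal standard. Quantification was by LC-MS/MS SRM (10–2000 ng/mL calibration), with noncompartmental analysis.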

[13] = rM1 CHO-K1, calcium mobilization

Sequence of hM3 (P20309 whole entry): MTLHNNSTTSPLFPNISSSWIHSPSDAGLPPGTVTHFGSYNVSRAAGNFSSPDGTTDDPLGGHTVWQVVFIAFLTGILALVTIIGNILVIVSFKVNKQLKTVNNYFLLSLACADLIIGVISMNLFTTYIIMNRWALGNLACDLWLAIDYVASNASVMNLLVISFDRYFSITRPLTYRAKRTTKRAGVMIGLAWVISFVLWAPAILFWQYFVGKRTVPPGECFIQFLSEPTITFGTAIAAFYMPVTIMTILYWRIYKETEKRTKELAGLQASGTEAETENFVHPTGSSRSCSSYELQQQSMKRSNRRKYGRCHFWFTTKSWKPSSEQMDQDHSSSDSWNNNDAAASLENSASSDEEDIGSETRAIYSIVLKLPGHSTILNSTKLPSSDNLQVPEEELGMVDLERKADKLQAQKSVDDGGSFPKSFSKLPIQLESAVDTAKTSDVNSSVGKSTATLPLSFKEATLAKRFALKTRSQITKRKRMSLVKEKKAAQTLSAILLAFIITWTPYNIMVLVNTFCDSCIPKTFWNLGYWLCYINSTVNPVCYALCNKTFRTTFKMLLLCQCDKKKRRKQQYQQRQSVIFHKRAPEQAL

SMILES: CCOC(=O)N1CCC(NCCNC(=O)c2ccc(F)cc2)CC1.O=C(O)C(F)(F)F [VU0359993]
- M1 potency and efficacy (SAR statement) [1]: retaining substantial potency and efficacy

SMILES: CCOC(=O)N1CCC(NCCNC(=O)c2cccc(OC)c2)CC1.O=C(O)C(F)(F)F [VU0360014]
- M1 potency and efficacy (SAR statement) [1]: retaining substantial potency and efficacy

SMILES: CCOC(=O)N1CCC(NCCNC(=O)c2cccc(F)c2)CC1.O=C(O)C(F)(F)F [VU0359995]
- M1 potency and efficacy (SAR statement) [1]: retaining substantial potency and efficacy

SMILES: Clc1ccc2c(c1)N=C(N1CCNCC1)c1ccccc1N2 [NDMC, N-desmethylclozapine, reference compound]
- potency at M1 Y381A compared with WT M1 [2]: potency similar to that observed in cells expressing WT M1

- agonist activity at M5 [3]: no alteration was detected in baseline
- rM1 Y381A AChmax (maximal efficacy) ([2]; rM1 Y381A cells): 45.80 % max
- agonist activity at M2 [4]: no alteration was detected in baseline
- EC50 [1, 13]: 804 nM
- agonist activity at M4 [5]: no alteration was detected in baseline
- agonist activity at M3 [6]: no alteration was detected in baseline
- sensitivity to block by atropine [7]: sensitive to block by atropine
- EC50 [7]: ~1000 nM
SMILES: CCOC(=O)N1CCC(NCCNC(=O)c2ccccc2Cl)CC1 [VU0207811]

- agonist activity at M5 [3]: no alteration was detected in baseline
- rM1 Y381A AChmax (maximal efficacy) ([2]; rM1 Y381A cells): 44.69 % max
- EC50 ([2]; read-out: rM1 Y381A EC50, rM1 Y381A cells): 1230 nM
- agonist activity at M2 [4]: no alteration was detected in baseline
- EC50 [1, 13]: 1740 nM
- agonist activity at M4 [5]: no alteration was detected in baseline
- agonist activity at M3 [6]: no alteration was detected in baseline
- selectivity for M1 vs. M4 ([7]; M1-CHO vs M4/Gqi5 CHO cells): > 50 fold
- sensitivity to block by atropine [7]: sensitive to block by atropine
- EC50 [7]: ~1000 nM
SMILES: CCOC(=O)N1CCC(NCCNC(=O)c2cccs2)CC1 [VU0177548]

SMILES: CN1[C@@H]2C[C@@H](OC(=O)[C@H](CO)c3ccccc3)C[C@H]1[C@@H]1O[C@@H]12 [scopolamine]
- effect on acquisition of contextual fear conditioning response [8]: significant disruption
- effect on acquisition of contextual fear conditioning response ([8]; listed as Scopolamine): robust disruption

SMILES: Cc1ccccc1CN1CCC(N2CCC(n3c(=O)[nH]c4ccccc43)CC2)CC1 [TBPB]
- IC50 [9]: 1100 nM
- IC50 [10]: 10100 nM

- agonist activity at M5 [3]: no activity
- solubility [11]: > 25 mg/mL
- Kp ([12]; male, Sprague-Dawley, brain and plasma, ip, 10 mg/kg): 1.46
- brain level ([12]; 10 mg/kg i.p., brain): 4338.90 ± 1071.20 ng/mL
- plasma level ([12]; 10 mg/kg i.p., plasma): 1053.49 ± 276.03 ng/mL
- central penetrance ([12]; i.p. administration): centrally-penetrant
- agonist activity at M2 [4]: no activity
- ACh Max efficacy [1, 13]: 80.52 % ACh Max
- agonist activity at M4 [5]: no activity
- agonist activity at M3 [6]: no activity
SMILES: CCOC(=O)N1CCC(NCCNC(=O)c2ccccc2C)CC1 [VU0357017, ethyl 4-(2-(2-methylbenzamido)ethylamino)piperidine-1-carboxylate]
- potency at M1 Y381A compared with WT M1 [2]: potencies similar to those observed in WT M1 CHO cells
- reversal of scopolamine-induced deficits in contextual fear conditioning ([8]; 10 mg/kg i.p., scopolamine 0.2 mg/kg s.c., p < 0.05): significant reversal

Reference: PMC3180826 (ACS chemical neuroscience, 2010)
